High-throughput results from PubChem.
Lmaj promast: inhibitors of Leishmania major promastigote growth | Leishmania major promastigotes, resazurin fluorescence viability | inhibition, % at 10 µM | actives 9% (n = 200,000); in the data active = inhibition above about 50%;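 note: promastigotes grown with compound for 44 hours at 28 °C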
PTEN del growth: suppresses growth of cells with PTEN deletion; HCT116 PTEN-null viability, CellTiter-Glo, 60 h; stronger effect = lower value; viability, % at 10 µM; actives 1.2% (n = 140,000); AID 827;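 active = viability at or below a set limit, 4 SD under the median of all tested compounds, cut at about 3.7% in these data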;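 note: PTEN knockout HCT116 line with beta catenin targeted HCT116 as companion control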
TNAP inh noacc: TNAP (human) inhibition, acceptor-free conditions | P05186 | purified TNAP, CDP-star luminescence, 30 min | inhibition, % at 20 µM | actives 0.26% (n = 200,000);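 active = tissue-nonspecific alkaline phosphatase inhibition above about 50% at 20 µM in the single-dose screen, limit read from the data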;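 note: 0% = DMSO negative control and 100% = EDTA positive control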
Target sequence (P05186 whole entry, looked up): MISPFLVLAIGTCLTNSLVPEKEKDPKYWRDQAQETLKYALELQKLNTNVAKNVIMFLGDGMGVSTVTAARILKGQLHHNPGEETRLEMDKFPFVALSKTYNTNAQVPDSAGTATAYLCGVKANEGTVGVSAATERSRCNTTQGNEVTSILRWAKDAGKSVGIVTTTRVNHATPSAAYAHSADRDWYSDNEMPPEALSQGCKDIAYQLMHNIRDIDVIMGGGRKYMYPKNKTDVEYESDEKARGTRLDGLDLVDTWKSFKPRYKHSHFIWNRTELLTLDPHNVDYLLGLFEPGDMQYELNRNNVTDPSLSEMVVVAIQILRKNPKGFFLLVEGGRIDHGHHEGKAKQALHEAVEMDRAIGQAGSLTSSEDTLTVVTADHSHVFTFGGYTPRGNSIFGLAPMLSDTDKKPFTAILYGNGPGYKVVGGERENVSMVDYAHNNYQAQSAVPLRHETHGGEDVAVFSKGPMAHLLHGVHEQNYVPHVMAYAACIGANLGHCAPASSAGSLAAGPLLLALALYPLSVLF
TNAP act hi DEA: activators of human TNAP at high phosphate acceptor concentration; purified TNAP, CDP-star luminescence, 1 M DEA, 30 min; stronger effect = higher value; 0 = EDTA background, 1 = DMSO-only activity; activation factor at 20 µM; 200,000 tested, under 10 active; AID 1136;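 active = activation factor at least 2 at 20 µM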
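system = human TNAP | amount = enzyme diluted 1/800 final | reagent = 100 µM CDP-star substrate | signal = luminescent substrate turnover signal | dosing = one dose, 20 µM | benchmarks = EDTA negative control, DMSO positive control | measure = activation factor | timing = 30 min reaction, room temperature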
bCat KO growth: beta-catenin-lacking colon tumor cell growth suppression; actives 1.5% (n = 140,000); HCT116 beta-catenin knockout viability, CellTiter-Glo, 60 h; stronger effect = lower value; viability, % at 10 µM;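 active = viability at or under a set limit, the compound median less 4 SD, cut at about 6% in these data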;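 note: 0% = Hyamine 1622 control at 20 µM and 100% = untreated cell control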
TNAP inh hi DEA: inhibitors of human TNAP at high phosphate acceptor concentration; purified TNAP, CDP-star luminescence, 1 M DEA; actives 0.03% (n = 200,000); inhibition, % at 20 µM; AID 1135; P05186;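 active = over 50% inhibition of tissue-nonspecific alkaline phosphatase at 20 µM in the single-dose screen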;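 note: plate controls were DMSO wells for no effect and EDTA-quenched wells as full inhibition for full effect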
* marks the source's active call; other numbers are inactive results; . = no result given. The list is not random: actives were taken first. Their share in the collection is about 9.6%.

SMILES | Lmaj promast | PTEN del growth | TNAP inh noacc | TNAP act hi DEA | bCat KO growth | TNAP inh hi DEA
CC(C)(C)NC(=O)C(c1ccncc1)N(Cc1ccc(F)cc1)C(=O)c1ccc(-c2ccccc2)[nH]1 (centres undefined) | 98.5* | . | -3.0 | 1 | . | -3.2
Oc1cccc2ccc(Nc3ccccn3)nc12 | 100.5* | 1.7* | -16.5 | 1 | 1.8* | 1.0
CCOC(=O)c1cc(CC)sc1/N=C/C1=C(O)CCCC1=O | -5.2 | 101.5 | 16.2 | 1 | 85.8 | -4.1
COc1ccccc1-c1nnn(C/C(N)=N/O)n1 | 72.2* | 96.8 | -20.1 | 1 | 86.2 | -1.2
Fc1ccccc1-c1nc(N2CCCCC2)c2ccccc2n1 | 34.6 | 74.4 | -3.0 | 1 | 82.7 | 1.5
O=C(NNC(=O)c1ccccn1)c1cccc([N+](=O)[O-])c1 | 57.6* | . | -169.5 | 1 | . | -4.3
CCOc1cc(/C=C/c2cc(C(=O)O)c3ccccc3n2)ccc1O | 75.5* | 99.5 | 4.4 | 0.9 | 99.9 | 12.6
O=C(CCN1C(=O)C2C3C=CC(C3)C2C1=O)N1CCN(c2cccc(Cl)c2)CC1 (centres undefined) | 55.6* | 73.3 | -10.1 | 1 | 84.9 | -2.6
COc1ccc(-n2cc(-c3ccccc3)c3c(NN4CCOCC4)ncnc32)cc1 | 38.6 | . | -18.0 | 1 | . | -3.4
COc1ccc(CN(C)CC(=O)Nc2cccc(S(N)(=O)=O)c2)c(OC)c1OC | -4.9 | . | 6.4 | 0.9 | . | 12.0
COC(=O)[C@@]1(Cc2ccc(F)cc2)[C@H]2c3cc(C(=O)N4CCCC4)n(CCc4ccccn4)c3C[C@H]2CN1C(=O)c1ccccc1 | 98.7* | 79.5 | -3.8 | 1 | 77.9 | 1.8
CCCCSc1nc(C)cc(SCC(=O)N/N=C/c2cccc(OC)c2O)n1 | 98.7* | 4.3 | -9.9 | 1 | 5.3* | 0.7
CCCCNCCOCCOc1ccc(C)cc1Br | 98.2* | 62.4 | 2.0 | 1 | 55.3 | 0.3
Cc1nn(C)cc1CNCc1ccc(OCC(O)CN(C)Cc2ccccc2)cc1 (centres undefined) | 86.5* | . | -13.5 | 1 | . | -4.7
CCc1nnc(NC(=O)c2ccc(S(=O)(=O)N3CCCc4ccccc43)cc2)o1 | 99.3* | 14.0 | -8.6 | 1 | 18.4 | -3.0
CC1SC(c2ccc(F)cc2)NC1=O (centres undefined) | -4.6 | . | -7.2 | 1 | . | -4.5
COC(=O)[C@@H]1C[C@]2(OC(=O)c3ccccc3)C=CC(=O)C[C@@H]2N1C(=O)OCc1ccccc1 | 100.3* | 2.5* | -4.7 | 1.1 | 3.0* | -5.6
CCc1nnc(NC(=O)CSc2nc(-c3ccccc3)cc(-c3ccc(OC)cc3)c2C#N)s1 | -6.9 | 79.8 | -11.7 | 1 | 72.0 | -0.2
CS(=O)(=O)c1nc(-c2cccs2)cc(C(F)(F)F)n1 | 36.6 | 1.3* | -7.7 | 1.1 | 3.3* | -5.0
CCN1CC(C)C(O)(c2ccccc2)CC1C (centres undefined) | 79.3* | 101.7 | -9.4 | 1.1 | 108.1 | -5.4
COc1ccc2c(c1)c1nc3ccccc3nc1n2CC(=O)OC(C)C | 5.7 | 3.7* | 10.6 | 1 | 2.3* | 1.7
O=C(Cn1cc(C(F)(F)F)ccc1=O)N/N=C/c1ccc(Cl)c(Cl)c1 | 4.3 | 78.1 | 3.6 | 1 | 83.4 | -0.3
O=C(Nc1ccc2sccc2c1)c1cccc(N2C(=O)CCC2=O)c1 | -5.1 | . | -3.3 | 1 | . | 2.4
O=CNn1cnc2c(oc3nc(-c4ccccc4)cc(-c4ccco4)c32)c1=O | -1.0 | . | -15.2 | 1 | . | 3.2
CCn1c(C)nc([N+](=O)[O-])c1Sc1ccc(F)cc1 | 22.0 | 71.0 | -2.8 | 1 | 76.2 | -1.5
SMILES | Lmaj promast | PTEN del growth | TNAP inh noacc | TNAP act hi DEA | bCat KO growth | TNAP inh hi DEA
O=C(N/N=C/c1c[nH]c2ccccc12)c1cc(-c2ccc(-c3ccccc3)cc2)n[nH]1 | 0.2 | 1.3* | 2.7 | 1 | 1.1* | -2.5
OCCC1CN(CC(c2ccccc2)c2ccccc2)CCN1C1CCCC1 (centres undefined) | 86.9* | . | -6.8 | 1 | . | -3.5
c1ccc(-n2cc(CNCCc3cscn3)c(-c3ccc4c(c3)OCO4)n2)cc1 | 15.8 | . | -6.3 | 1 | . | -3.4
CC(C)(C)[C@@H]1C=C(C(=O)Nc2ccccc2)O[C@H](OCc2ccc(CO)cc2)C1 | 98.5* | . | -1.3 | 1 | . | -2.2
COc1ccc(/C=C2\S/C(=N/S(=O)(=O)c3cccs3)NC2=O)cc1 | -5.9 | . | -6.1 | 1 | . | -1.3
Cc1noc(C)c1COC(=O)Cc1ccc(Cl)c(Cl)c1 | -4.1 | 88.5 | -10.6 | 1 | 106.5 | -3.0
CC/C(=N\NC(=O)c1ccc(CN(C)S(=O)(=O)c2ccc(C)cc2)cc1)c1ccc(OC(F)F)cc1 | 12.3 | 82.4 | -30.8 | 1 | 70.1 | 3.2
CCOC(=O)c1cc2c(=O)n3ccccc3nc2n(Cc2ccco2)c1=NC(=O)c1ccc(OC)cc1OC | 42.3 | . | -1.8 | 1 | . | 1.8
O=C(c1ccc(CN2CCOCC2)cc1)N1CCN(Cc2ccccc2)CC1 | 75.7* | 103.4 | -5.1 | 1 | 105.6 | -2.1
CCOC(=O)N/N=C(\C)c1ccc(-n2cnnn2)cc1 | -3.6 | . | -0.6 | 1 | . | -3.4
CN(CC(=O)Nc1ccc(S(=O)(=O)N2CCCC2)cc1)Cc1c(F)cccc1Cl | 99.7* | . | -14.3 | 1.1 | . | -5.5
O=C1CCCN1CCC1CCCCN1Cc1nc(-c2cnccn2)no1 (centres undefined) | 4.6 | . | -4.8 | 1 | . | -4.6
O=C1c2ccccc2C(=O)N1Cc1cnc(N2CCN(c3ccccc3)CC2)s1 | -7.0 | . | 1.6 | 1 | . | 0.3
COc1cc(OC)cc(C(=O)NC(=S)NNC(=O)c2cnccn2)c1 | 100.4* | 13.5 | -69.3 | 1 | 13.8 | -0.2
O=C(Nc1ccc(Cl)c(Cl)c1)C1=Cc2ccccc2OC1 | 1.5 | 2.6* | -10.9 | 1.1 | 2.6* | -5.1
Cc1nc2ccc(NC(=O)Cc3ccccc3F)cc2s1 | 4.4 | . | -8.9 | 1 | . | -2.5
O=C(CS(=O)(=O)Cc1ccccc1)NCc1ccco1 | -4.1 | . | -15.4 | 1.1 | . | -6.2
CCOCCCNC(=O)CNC(=S)N(Cc1ccc(C)cc1)Cc1ccco1 | -5.8 | . | -20.8 | 1 | . | 0.3
COc1cc(/C=C(\C#N)c2nc3ccccc3[nH]2)cc(Br)c1OCc1ccc(F)cc1 | 17.6 | 2.1* | -4.3 | 1 | 2.1* | 0.1
COc1ccccc1N(C)S(=O)(=O)c1ccc(C(=O)OCC(=O)N(C(C)C)C(C)C)cc1 | 100.0* | . | -8.6 | 1 | . | -2.6
CCN(CC)S(=O)(=O)c1ccc(N2CCOCC2)c(NS(=O)(=O)c2ccc(C(C)C)cc2)c1 | 41.6 | 87.2 | -9.5 | 1 | 86.3 | -4.1
CN1CCN(C2=Cc3ccccc3Sc3cc(F)c(F)cc32)CC1 | 100.5* | 42.9 | -2.1 | 1 | 39.7 | 3.6
